# Source: PubChem BioAssay (several laboratories)
# Myeloid diff 2 – promotes myeloid progenitor differentiation; 1% of 360,000 active; calls only at 10 µM; ER-HoxA9 myeloid progenitors, lysozyme-GFP differentiation, flow cytometry; AID 624256;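 active = normalized GFP-positive differentiation at or above the plate's own cutoff, the solvent-only control mean plus 3 SD; inconclusive = no clear call, values can overlap the other calls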;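 also: cells exposed to compound for four days before flow analysis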
# HNF4A DNA FP – change in binding of human HNF4 alpha to DNA | AID 1224865 | HNF4a-FITC DNA binding, fluorescence polarization, 1 h | activity change, % at 10 µM | 0.3% of 360,000 active; in the data active = activity change above about 30%, passing the limit was not always enough
# Cardio protect – modulators protecting cardiomyocytes from myocardial damage; H9c2 cardiomyocytes, H2O2 injury protection, ATPLite, 2 h; protection from H2O2 cell death, % at 20 µM; 0.63% of 360,000 active;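 active = compounds giving at least 50% protection of heart cells from peroxide-induced death in the single-dose screen, raw or plate-pattern-corrected value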;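 also: 0% = DMSO wells with peroxide and 100% = DMSO wells without peroxide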
# SENP1 inh – SENP1 (human) catalytic domain inhibition; inhibition, % at 10 µM; Q9P0U3; recombinant SENP1 catalytic domain, CyPet-SUMO1-YPet FRET cleavage; 0.21% of 360,000 active;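 active = inhibition at least 30% at 10 µM, raw YFP signal under a set limit, fluorescence ratio 0.5 to 1.5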;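 also: 0% = enzyme with DMSO and 100% = no enzyme wells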
# Target sequence (Q9P0U3 419-644 limits assumed): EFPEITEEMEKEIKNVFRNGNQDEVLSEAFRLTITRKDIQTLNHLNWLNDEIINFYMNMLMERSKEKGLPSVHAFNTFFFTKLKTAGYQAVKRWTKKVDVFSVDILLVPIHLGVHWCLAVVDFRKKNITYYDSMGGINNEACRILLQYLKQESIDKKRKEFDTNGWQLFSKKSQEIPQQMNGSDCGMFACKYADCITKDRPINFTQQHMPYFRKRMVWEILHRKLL
#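 Material: hSENP1 catalytic domain, recombinant; medium: Tris pH 8 with BME, BSA, NP40 and catalase; compound: single concentration of 10 µM compound, 0.5% DMSO final; technique: FRET read of cyan and yellow fluorescence; timing: 50 min enzyme reaction, room temperature, light-protected; reagent: SFCypet-SUMO1-SFYpet substrate at 25 nM; control set: no-enzyme low, enzyme-DMSO high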
# Exocytosis inh – lytic granule exocytosis inhibition. AID 651702. TALL-104 LAMP-1 surface exposure, flow cytometry; cells stimulated with thapsigargin and PMA. inhibition, % at 10 µM. 0.66% of 360,000 active;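 active = inhibition above about 55%, limit read from the data; inconclusive = no clear call, values can overlap the other calls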
# DSG3 Ab inh – blocks pemphigus antibody binding to human desmoglein-3; binding (percent of control), % at 10 µM; DSG3-coupled beads, scFv-anti-DSG3-GFP binding, flow cytometry; hits give low values; AID 588358; 0.48% of 310,000 active;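 active = binding more than 3 SD below its plate's average and above zero; inconclusive = below that plate limit but binding exactly zero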;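 also: hits lower antibody fragment binding to DSG3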
# Starred values were filed as active, the others as inactive; i = inactive; ? = inconclusive; · = not tested or not shown; + = active, no number. The list is not random: actives were taken first. Their share in the collection is about 3%.
SMILES,Myeloid diff 2,HNF4A DNA FP,Cardio protect,SENP1 inh,Exocytosis inh,DSG3 Ab inh
CC(C)CN1Cc2cc(-c3cccc(F)c3)ccc2-n2nncc2C1,i,0,2,2,7,·
CN1C2CCC1/C(=C/c1ccccn1)C(=O)/C2=C\c1ccccn1,?,5,-8,3,64*,122
COc1cc(/C=C/c2nc3ccccc3c(=O)n2-c2ccccc2O)ccc1O,i,10,50*,-22,11,98
O=c1[nH]c(=O)n(-c2ccc(F)cc2)c(O)c1C=Nc1ccccc1N1CCCC1,i,58*,0,-18,0,99
O=c1[nH]c(=S)n(-c2ccccc2F)c(O)c1C=Nc1ccc(N2CCOCC2)cc1,i,2,0,67*,-4,114
CCOc1ccc2[nH]c(=O)c(CN(CCO)C3(c4nnnn4C4CCCCC4)CCCCC3)cc2c1,i,-2,78*,-8,1,100
O=[N+]([O-])c1ccc(C(c2ccc([N+](=O)[O-])cc2)c2ccc([N+](=O)[O-])cc2)cc1,+,-3,-9,2,-8,92
O=c1[nH]c(=O)n(C2CCCCC2)c(O)c1/C=N/N1CCCCC1c1cccnc1 (stereo not given),i,2,-6,3,-3,86
CO[C@H]1[C@@H](OC)CC(OC2OC(CO)C(O)C(O)C2O)/C(=C\C#N)[C@@H]1O (stereo not given in full),i,-2,1,1,4,98
COc1cc(OC)c(C=O)c(OC(=O)N(C)C)c1,i,3,10,1,2,102
O=c1cccc2n1CC1CC2CN(CC(O)CN2CC3CC(C2)c2cccc(=O)n2C3)C1 (stereo not given),i,0,2,-1,-3,93
COc1ccc(CN2Cc3cnnn3-c3ccccc3C2c2ccccc2)cc1 (stereo not given),+,2,-11,1,16,110
Cc1nc(SCc2c(Cl)cccc2Cl)nc(OC(=O)N(C)C)c1C,i,0,-9,2,6,93
C=C1[C@H]2CC[C@H]3[C@]4(C)C[C@H](O[C@@H]5OC(CO)[C@@H](OSOOO)[C@H](OS(=O)(=O)O)[C@H]5OC(=O)CC(C)C)C[C@@H](C(=O)O)[C@H]4CC[C@]3(C2)[C@H]1O (stereo not given in full),i,2,3,1,-7,102
CCOC(=O)C1CCN(C(C)C(=O)c2c(C)[nH]c3cc(C)ccc23)CC1 (stereo not given),i,2,2,-4,0,·
COC(=O)C1=C(c2ccc(C(C)=O)cc2)C[C@@H]2CC[C@H]1N2C(=O)NC(C)C,i,1,5,-1,21,102
NS(=O)(=O)c1cccc(N2CCNCC2)c1,i,1,-4,0,-3,100
COc1cccc(C(c2nnnn2-c2ccc3c(c2)OCCO3)N2CCC(n3c(=O)[nH]c4ccccc43)CC2)c1OC (stereo not given),+,-4,37,2,-1,·
CCN(CC(=O)Nc1ccc(C#N)c(Cl)c1)CC(=O)NC1CCS(=O)(=O)C1 (stereo not given),i,2,-7,0,-2,92
O=c1[nH]c(=O)n(-c2cccc3ccccc23)c(O)c1/C=N/N1CCCCC1c1cccnc1 (stereo not given),i,33*,1,0,4,88
O=C(CSC1c2ccccc2-c2ccccc21)N/N=C/c1ccccc1O,?,-4,54*,-4,3,102
O=C1NC(=O)C(=Cc2ccc(-c3cc(Cl)ccc3[N+](=O)[O-])o2)C(=O)N1,+,-9,-13,15,61*,112
COc1ccc(OC)c(CN2CCN(C(=O)Cc3ccccc3)CC2)c1,i,2,3,0,0,103
O=Cc1c(C(=O)O)n(Cc2ccc(Cl)cc2)c2ccccc12,i,81*,5,68,-3,107
O=C(COc1ccccc1)N1CCN(C2CCCC2)CC1,i,40*,-12,-1,-3,107
SMILES,Myeloid diff 2,HNF4A DNA FP,Cardio protect,SENP1 inh,Exocytosis inh,DSG3 Ab inh
COc1ccc(OCC(=O)N2CCN(C3CCC(c4ccccc4)CC3)CC2)cc1 (stereo not given),i,-4,2,1,0,97
O=C1NC(=O)C(CCc2ccncc2)(Cc2ccc3c(c2)OCO3)C(=O)N1CCc1ccccc1 (stereo not given),+,0,21,2,42,105
COc1ccc2[nH]c3c(c2c1)CCNC3,i,5,7,0,-1,·
COc1ccc(-n2nnnc2C(c2cccc(OC)c2OC)N2CCC(n3c(=O)[nH]c4ccccc43)CC2)cc1 (stereo not given),i,2,40,2,-2,·
COc1cc(/C=C/c2nc3ccccc3c(=O)n2-c2cccc(O)c2)ccc1O,+,17,43,-51,12,96
c1ccc2c3c([nH]c2c1)CNCC3,+,1,4,-2,-2,i
CN1CCC(N(C)c2nc(-c3ccc([N+](=O)[O-])cc3)nc3ccccc23)CC1,i,-8,-29,2,17,103
CCc1ccccc1NC(=O)N1C[C@H]2C[C@@H](C1)c1cccc(=O)n1C2,i,0,1,2,-4,104
Cc1cc2c(C(F)(F)F)cc(=O)oc2c2c1NCCC2,i,22,-6,-22,11,106
Cc1[nH]c2ccccc2c1CCCNC1CCCCC1,+,3,8,-7,-3,106
O=C(O)c1nn(Cc2ccc(Cl)cc2)c2ccccc12,+,-3,4,-4,0,103
CCc1ccc(NC(=O)C(C)OC(=O)c2c(C)nn(Cc3ccccc3)c2Cl)cc1 (stereo not given),i,-4,-4,0,2,83
C[n+]1c(-c2ccccc2)c2cc(N)ccc2c2ccc(N)cc21,+,-47,-22,4,5,80
COc1c(OP2(=S)OCC(C)(C)CO2)cnn(C2CCCCC2)c1=O,i,4,-5,1,-7,·
CN(C)C(=S)SSC(=S)N(C)C,+,2,-46,-1,41,93
COc1cccc(N=Nc2c(O)[nH]c(=S)[nH]c2=O)c1,i,19,-15,12,0,98
O=C1NC(=S)NC(=O)C1=Cc1ccc(OCc2ccccc2)cc1,i,2,-4,-3,-11,97
COc1ccccc1-n1c(/C=C/c2ccc(O)cc2)nc2ccccc2c1=O,i,7,13,-8,1,114
CN1CCc2cc(O)cc3c2[C@H]1Cc1ccc(O)c(O)c1-3,i,-1,17,-8,60*,112
OC(c1ccc(F)cc1)C(c1ccccc1)N1CCOCC1 (stereo not given),i,-1,2,-2,0,23*
COC(=O)C1=C(c2ccccc2OCc2ccccc2)C[C@@H]2CC[C@H]1N2C(=O)NC1CCN(Cc2ccccc2)CC1,+,3,12,2,-13,102
Nc1ccc2ccc3cccc[n+]3c2c1,+,-99,4,-29,21,90
